Measurements from PubChem BioAssay.
Records with an inconclusive call do not appear.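 How the source made its calls, unless noted: active means RAM network inhibition above 8.4% in each of two replicates, 3 SD over the compound average; inconclusive means above 8.4% inhibition in only one replicate; inactive means 8.4% inhibition or less in each replicate.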

What was measured:
[1] = S. cerevisiae growth inhibition in permissive medium (OD615), pilot counter-assay for S. cerevisiae lifespan shortening project, permissive growth control (AID 705;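 active means growth inhibition above 25% in both replicates, a cutoff set 3 SD above the mean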); conditions: OD615, 24 h, at 10 µM, stronger effect = higher value
In short: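 Material: engineered DeaD yeast; Compound: one dose 10 µM, DMSO 0.25% final; Detection: absorbance (optical density) at 615 nm; Buffer or medium: permissive raffinose/galactose medium; Timing: 24 h exposure, 30 °C.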

[2] = S. cerevisiae growth inhibition in restrictive medium, OD615, pilot screen, restrictive growth control, yeast lifespan reduction project (AID 706;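 active means growth inhibition above a set limit, 3 SD over mean compound inhibition, in both replicates, cut at about 43% in these data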;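 further: modified DeaD lifespan yeast strain shifted to restrictive glucose medium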); conditions: OD615, 48 h, at 10 µM, stronger effect = higher value
In short: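 Buffer or medium: restrictive glucose medium (CSMM-D); test system: modified S. cerevisiae; doses: single dose of 10 µM compound final, 0.25% DMSO; schedule: 48 h compound exposure at 30 °C; detection: absorbance (optical density) measured at 615 nm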

[3] = doxorubicin toxicity protection in MRP-1 cells – H69AR cells, CellTiter-Glo, duplicate, MRP-1 activator project, pilot screen (AID 807;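 active means viability increase at or above a cutoff of the median across tested compounds plus 3 SD, cut at about 8.5% in these data, passing the limit was not always enough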;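 further: compound pretreatment 18-22 h then 72 h combined with doxorubicin; 0% = doxorubicin alone and 100% = vehicle without doxorubicin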); conditions: H69AR viability with doxorubicin, CellTiter-Glo luminescence; at 10 µM; stronger effect = higher value
[4] = viability of HCT116 without oncogenic beta-catenin – human colon tumor cells, pilot screen (AID 823;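 active means cell viability at or below a set limit in both duplicate runs, the limit being the all-compound median minus 4 SD, cut at about 23% in these data, passing the limit was not always enough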;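 further: 0% = wells killed by 20 µM Hyamine and 100% = untreated DMSO cell wells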); conditions: HCT116 beta-catenin knockout viability, CellTiter-Glo, 60 h; at 10 µM; stronger effect = lower value
[5] = viability of PTEN-null HCT116 cells – cell-based, HCT116 clonal line, CellTiter-Glo, pilot screen (AID 824;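 active means viability at or below 27.92% in each of two runs, the all-compound median minus 4 SD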;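 further: 0% = 20 µM Hyamine control and 100% = vehicle cell control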); conditions: HCT116 PTEN-deleted viability, 60 h, at 10 µM, stronger effect = lower value
[6] = RAM pathway blockade in budding yeast – dse1pr::URA3 reporter, 5-FOA selection, pilot screen (AID 869;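 active means inhibition over a set limit, the all-compound mean plus 3 SD, in both replicate runs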;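 further: 0% = DMSO wells with no growth and 100% = 10 µM 1-NA-PP1 with full growth; RAM network block rescues cells from 5-FOA so hits raise OD615 growth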); conditions: S. cerevisiae dse1pr::URA3 5-FOA growth, OD615, 2 d; at 10 µM; stronger effect = higher value; strain carries analog-sensitive mutant Cbk1 kinase
[7] = RAM signaling pathway blockade in yeast – S. cerevisiae, Pdr1DBD-CYC8 efflux-inhibited sensitized strain, primary screen (AID 1298);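 further: 0% = DMSO untreated cells without growth and 100% = 10 µM 1-NA-PP1 full growth; higher means more yeast growth rescued from 5-FOA killing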; conditions: S. cerevisiae cbk1-as DSE1-URA3 strain, 5-FOA growth OD615, 2 d; at 50 µM; stronger effect = higher value

C=CC(C)Sc1nc2c(c(=O)n(C)c(=O)n2C)n1Cc1ccccc1Cl (configuration not stated)
inactive: growth inhibition [1] -3.12% | growth inhibition [2] -2.02% | viability increase [3] -3.37% | viability [4] 100% | viability [5] 99.3% | inhibition [6] 0.785% | RAM network inhibition [7] 5.22%

CCCC(=O)NCCc1cc2ccc(C)c(C)c2[nH]c1=O
inactive: growth inhibition [1] -13% | growth inhibition [2] -25.4% | viability increase [3] -1.61% | viability [4] 103% | viability [5] 97.6% | inhibition [6] 1.91% | RAM network inhibition [7] 4%

CSc1cccc(NC(=O)CN2C(=O)c3ccccc3S2(=O)=O)c1
inactive: growth inhibition [1] -2.94% | growth inhibition [2] 3.68% | viability increase [3] -0.41% | viability [4] 106% | viability [5] 101% | inhibition [6] 0.095% | RAM network inhibition [7] 0.05%

CCN(CC)CCCNC(=O)Cn1cc2c(n1)CCC(C)C2 (configuration not stated)
inactive: growth inhibition [1] -3.44% | growth inhibition [2] -0.585% | viability increase [3] -1.22% | viability [4] 96.9% | viability [5] 98.1% | inhibition [6] 2.05% | RAM network inhibition [7] 2.3%

Cc1cc(C)n(C(=O)c2ccc(NC(=O)C3CC3)cc2)n1
inactive: growth inhibition [1] -8.57% | growth inhibition [2] -4.89% | viability increase [3] 1.99% | viability [4] 102% | viability [5] 91.3% | inhibition [6] 1.58% | RAM network inhibition [7] 5.67%

OC1CCN(c2c3c(nc4cc(-c5cccc(F)c5)nn24)CCCC3)CC1
inactive: growth inhibition [1] 2.2% | growth inhibition [2] -11.2% | viability increase [3] -6.47% | viability [4] 73.8% | viability [5] 65% | inhibition [6] 2.02% | RAM network inhibition [7] 9.14%

CCOC(=O)c1ccc(NC(=O)CSc2nc3c(c(=O)n2C)SC(C)C3)cc1 (configuration not stated)
inactive: growth inhibition [1] 1.02% | growth inhibition [2] 7.47% | viability increase [3] -2.01% | viability [4] 72.9% | viability [5] 74.3% | inhibition [6] 0.975% | RAM network inhibition [7] 3.08%

O=C(Nc1ccncc1)c1cccs1
inactive: growth inhibition [1] -6.22% | growth inhibition [2] 4.99% | viability increase [3] -2.27% | viability [4] 105% | viability [5] 95.2% | inhibition [6] 1.87% | RAM network inhibition [7] 0.93%

O=C(CC1Sc2ccccc2NC1=O)Nc1cccc(C(=O)O)c1 (configuration not stated)
inactive: growth inhibition [1] 0.01% | growth inhibition [2] 8.77% | viability increase [3] -0.43% | viability [4] 101% | viability [5] 87% | inhibition [6] 1.14% | RAM network inhibition [7] 4.51%

CCOC(=O)c1[nH]c2c(c1C)C(=O)CC(c1ccc(N(C)C)cc1)C2 (configuration not stated)
inactive: growth inhibition [1] -3.69% | growth inhibition [2] -0.995% | viability increase [3] -3.6% | viability [4] 77% | viability [5] 71.7% | inhibition [6] 2.3% | RAM network inhibition [7] 1.32%

COC(=O)C(C(=O)OC)C(C(C)C)C(C(=O)OC)C(=O)OC
inactive: growth inhibition [1] -8.23% | growth inhibition [2] -9.04% | viability increase [3] -1.49% | viability [4] 101% | viability [5] 98.2% | inhibition [6] 1.07% | RAM network inhibition [7] 3.68%

CCOc1ccc(C(=O)Nc2c3c(nn2-c2cccc(C)c2C)CS(=O)C3)cc1 (configuration not stated)
inactive: growth inhibition [1] -1.6% | growth inhibition [2] 3.53% | viability increase [3] -0.32% | viability [4] 98.4% | viability [5] 96.2% | inhibition [6] 1.62% | RAM network inhibition [7] 2.34%

CC(C)Sc1oc(-c2ccco2)nc1S(=O)(=O)c1ccc(F)cc1
inactive: growth inhibition [1] -5.61% | growth inhibition [2] -0.07% | viability increase [3] -2.29% | viability [4] 94% | viability [5] 89.8% | inhibition [6] 1.54% | RAM network inhibition [7] 6.36%

CC(=O)NC(CCS(C)(=O)=O)C(=O)Nc1cc(C)ccc1C (configuration not stated)
inactive: growth inhibition [1] -10.6% | growth inhibition [2] -20% | viability increase [3] 0.57% | viability [4] 98.5% | viability [5] 94.3% | inhibition [6] 2.23% | RAM network inhibition [7] 3.07%

Cc1cccc(NC(=O)CC2SC(=NC3CCCCC3)NC2=O)c1 (configuration not stated)
inactive: growth inhibition [1] -5.5% | growth inhibition [2] -21.6% | viability increase [3] 0.92% | viability [4] 99.2% | viability [5] 94.9% | inhibition [6] 0.415% | RAM network inhibition [7] 4.77%

CCCC(=O)NCCCCNC(=O)CCC
inactive: growth inhibition [1] 2.78% | growth inhibition [2] 2.44% | viability increase [3] -0.9% | viability [4] 96.4% | viability [5] 101% | inhibition [6] 0.09% | RAM network inhibition [7] 4.07%

Cc1cc(C(=O)NCC2CCCO2)n(-c2ccccc2)n1 (configuration not stated)
inactive: growth inhibition [1] -0.68% | growth inhibition [2] -2.33% | viability increase [3] -1.22% | viability [4] 100% | viability [5] 103% | inhibition [6] 0.28% | RAM network inhibition [7] 2.07%

CCOc1ccc(OCC)c(NS(=O)(=O)c2cccc3nsnc23)c1
inactive: growth inhibition [1] -13.8% | growth inhibition [2] -21.1% | viability increase [3] -2.5% | viability [4] 88.8% | viability [5] 98% | inhibition [6] 2.63% | RAM network inhibition [7] 3.41%

CCOC(=O)CC(=O)Nc1ccc(C(=O)OCC)cc1
inactive: growth inhibition [1] 4.17% | growth inhibition [2] 7.02% | viability increase [3] 1.09% | viability [4] 101% | viability [5] 105% | inhibition [6] 1.54% | RAM network inhibition [7] 4.84%

O=C(CC1SC(=Nc2ccccc2)N(CCCO)C1=O)Nc1ccc(Cl)cc1 (configuration not stated)
inactive: growth inhibition [1] -6.75% | growth inhibition [2] -7.97% | viability increase [3] -6.7% | viability [4] 48.1% | viability [5] 42.1% | inhibition [6] 0.52% | RAM network inhibition [7] 1.29%

COc1ccccc1-c1cc(C2CC2)nc(N)c1C#N
inactive: growth inhibition [1] -20.8% | growth inhibition [2] -19.3% | viability increase [3] -3.86% | viability [4] 94.7% | viability [5] 94.2% | inhibition [6] -0.08% | RAM network inhibition [7] 3.76%

Cc1occc1C(=O)NC1CCCCCC1
inactive: growth inhibition [1] -17.9% | growth inhibition [2] -9.95% | viability increase [3] -0.64% | viability [4] 95.5% | viability [5] 96.6% | inhibition [6] -0.355% | RAM network inhibition [7] -0.22%

O=C(c1ccccc1)c1ccc(N2CCCC2)cc1
inactive: growth inhibition [1] -1.86% | growth inhibition [2] 7.65% | viability increase [3] -2.59% | viability [4] 93% | viability [5] 96.4% | inhibition [6] 1.23% | RAM network inhibition [7] 1.03%

CC(C)c1cc(C(=O)Nc2ccc3c(c2)OCO3)no1
inactive: growth inhibition [1] -13.7% | growth inhibition [2] 4.26% | viability increase [3] -4.63% | viability [4] 94.2% | viability [5] 92.8% | inhibition [6] 1.88% | RAM network inhibition [7] 3.88%

Cc1ccccc1NC(=O)NCCN1C(=O)C2C3C=CC(C3)C2C1=O (configuration not stated)
inactive: growth inhibition [1] -7.87% | growth inhibition [2] 1.59% | viability increase [3] -2.01% | viability [4] 103% | viability [5] 102% | inhibition [6] 0.745% | RAM network inhibition [7] 1.46%

CCOc1ccc(C2C(C(=O)NC)=C(C)Nc3nc4ccccc4n32)cc1OC (configuration not stated)
inactive: growth inhibition [1] -4.37% | growth inhibition [2] -0.94% | viability increase [3] 0.24% | viability [4] 98.8% | viability [5] 103% | inhibition [6] 1.18% | RAM network inhibition [7] 2.01%

CCC(C)NC(=O)c1cnc2n(c1=O)CCS2 (configuration not stated)
inactive: growth inhibition [1] 0.08% | growth inhibition [2] -1.8% | viability increase [3] 1.88% | viability [4] 103% | viability [5] 103% | inhibition [6] 1.18% | RAM network inhibition [7] 1.25%

Cc1ccc(-n2c(SCC(=O)Nc3nccs3)nc3c(c2=O)SCC3)cc1
inactive: growth inhibition [1] -10.3% | growth inhibition [2] -5.16% | viability increase [3] -6.87% | viability [4] 94.2% | viability [5] 92.2% | inhibition [6] 3.41% | RAM network inhibition [7] 6.62%

C=CCOC(=O)C1=C(C)NC(=O)NC1c1ccc(OC(=O)c2ccco2)c(OC)c1 (configuration not stated)
inactive: growth inhibition [1] -6.37% | growth inhibition [2] -18.3% | viability increase [3] -0.16% | viability [4] 93.6% | viability [5] 96.4% | inhibition [6] 0.145% | RAM network inhibition [7] 2.71%

Cn1nc(-c2ccc(Cl)cc2)c2cc(C(=O)N3CCCC3)sc21
inactive: growth inhibition [1] -8.92% | growth inhibition [2] -9.39% | viability increase [3] -2.97% | viability [4] 96.9% | viability [5] 85.7% | inhibition [6] 1.97% | RAM network inhibition [7] 3.39%

O=C(C1CCN(S(=O)(=O)c2cccc3cccnc23)CC1)N1CCN(c2ccc(Cl)cc2)CC1
inactive: growth inhibition [1] -3.56% | growth inhibition [2] 0.215% | viability increase [3] -1.23% | viability [4] 31.1% | viability [5] 38.6% | inhibition [6] 1.4% | RAM network inhibition [7] 4.56%

O=C1CC2CS(=O)(=O)CC2N1C1CCCCC1 (configuration not stated)
inactive: growth inhibition [1] -8.38% | growth inhibition [2] -13.2% | viability increase [3] -0.5% | viability [4] 107% | viability [5] 96% | inhibition [6] 0.495% | RAM network inhibition [7] 2.85%

COCCCNC(=O)Cn1ncc2ccsc2c1=O
inactive: growth inhibition [1] -4.86% | growth inhibition [2] 3.33% | viability increase [3] 1.3% | viability [4] 107% | viability [5] 101% | inhibition [6] -0.05% | RAM network inhibition [7] -0.97%

Cn1c(=O)c2c(nc(NCc3ccccc3)n2Cc2ccc(F)cc2)n(C)c1=O
inactive: growth inhibition [1] -2.42% | growth inhibition [2] -16.9% | viability increase [3] -5.47% | viability [4] 65.9% | viability [5] 54.1% | inhibition [6] 2.54% | RAM network inhibition [7] 3.33%

O=C(CCc1ccccc1)Nc1ccc(NC(=O)c2ccco2)cc1
inactive: growth inhibition [1] -5.04% | growth inhibition [2] 0.64% | viability increase [3] -1.63% | viability [4] 103% | viability [5] 93.7% | inhibition [6] 1.44% | RAM network inhibition [7] 2.56%

Cc1ccc(-n2nc(C)c3c(C)c(CCC(=O)NCc4ccco4)c(C)nc32)cc1
inactive: growth inhibition [1] -15% | growth inhibition [2] -9.24% | viability increase [3] -3.52% | viability [4] 84.7% | viability [5] 75.5% | inhibition [6] 0.985% | RAM network inhibition [7] 4.13%
